Data from ChEMBL document CHEMBL4002547, “Aminopurine and aminoquinazoline scaffolds for development of potential dengue virus inhibitors” (Eur J Med Chem, 2017).

Assays:
[1] = test system: dengue virus type 2; experiment: Antiviral activity against Dengue virus serotype 2 by human cell-based assay; type: functional
[2] = Cytotoxicity against African green monkey Vero B cells assessed as decrease in cell viability by MTS/PMS assay; type: cell-based; settings: chlorocebus sabaeus
Procedure, shortened: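 Vero B cells (African green monkey kidney, ECACC) were incubated for 7 days with serial compound dilutions without virus. Toxicity was quantified by the MTS/PMS method, and CC50 is the compound concentration giving 50% cytotoxicity.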

[3] = test system: dengue virus type 2; experiment: Antiviral activity against Dengue virus serotype 2 infected in African green monkey Vero B cells assessed as inhibition of viral RNA replication after 4 days by RT-qPCR method; type: functional; settings: 96 h, read-out: ED50 (the source's name)
[4] = Selectivity index, ratio of CC50 for African green monkey Vero B cells to EC50 for Dengue virus serotype 2 infected in African green monkey Vero B cells; type: toxicity; settings: read-out: Ratio CC50/EC50
Procedure, shortened: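 In a CPE-reduction assay, DENV-2 in Vero B cells was run over 7 days with serial compound dilutions, with and without virus. EC50 (inhibition of virus-induced CPE) and CC50 come from microscopic scoring, with MTS/PMS also used for toxicity. The index is CC50/EC50.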

[5] = Cytotoxicity against African green monkey Vero B cells assessed as decrease in cell viability by microscopic method; type: cell-based; settings: chlorocebus sabaeus
Procedure, shortened: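 Uninfected Vero B cells were exposed for 7 days to serial compound dilutions. Wells were inspected microscopically for changes in host cell morphology, and CC50 was calculated from the microscopic scoring data.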

[6] = Inhibition of Dengue virus serotype 2 N-terminal His6-tagged NS5 RdRp activity expressed in baculovirus expression system using poly(C)/5'-biotinylated oligo (G)20 as template/primer assessed as inhibition of [3H]GTP incorporation after 20 mins by scintillation proximity assay; design: species or system dengue virus type 2

SMILES | EC50 [1] | CC50 [2] | EC50 [3] | selectivity ratio [4] | CC50 [5] | IC50 [6]
Clc1ccc(-c2ccc(-c3nc(NCc4cccnc4)c4ccccc4n3)s2)cc1 | 0.119 µM |  |  |  |  | 
COc1ccc(Cn2cnc3nc(Cl)nc(Cl)c32)cc1 |  | 12.3 µM | 9.9 µM | 1 |  | 
COc1ccc(Cn2cnc3c(Nc4ccc(C)cc4-c4cc(C)n[nH]4)nc(Cl)nc32)cc1 |  | > 109 µM | 1.9 µM | 58 | 10 µM | 
COc1ccc(Cn2cnc3c(Cl)nc(Cl)nc32)cc1 |  | 32.4 µM | 17.6 µM | 2 |  | 
Cc1ccc(Nc2nc(Cl)nc3ccccc23)c(-c2cc(C)n[nH]2)c1 |  | 97 µM | 9.2 µM | 11 |  | 
Cc1ccc(Nc2nc(Nc3ccc(F)cc3)nc3ccccc23)c(-c2cc(C)n[nH]2)c1 |  | 8.7 µM | 6.7 µM | 1 |  | 
COc1ccc(Cn2cnc3c(Nc4ccc(C)cc4Br)nc(Cl)nc32)cc1 |  | > 109 µM | 7.2 µM | 15 | 63 µM | 
Cc1ccc(Nc2nc(Cl)nc3ccccc23)c(Br)c1 |  | > 144 µM | 10.9 µM | 13 | 32 µM | 
Cc1ccc(Nc2nc(Cl)nc3[nH]cnc23)c(-c2cc(C)n[nH]2)c1 |  | > 147 µM | 28.9 µM | 5 |  | 
O=C(O)c1ccccc1NS(=O)(=O)c1cccc(-c2cnn(Cc3ccccc3)c2)c1 |  |  |  |  |  | 0.7 µM
Cc1ccc(Nc2nc(Nc3ccc(C)cc3-c3cc(C)n[nH]3)c3ccccc3n2)cc1 |  | 5.8 µM | 2.6 µM | 2 |  | 
Cc1ccc(Nc2nc(Cl)nc3[nH]cnc23)c(Br)c1 |  | > 148 µM | 33.5 µM | 4 |  | 
